Screens: PubChem BioAssay, several laboratories
This is one part of a sample in which hits are shown more often than they occur.
S1P4 ag = human S1P4 receptor agonism; O95977; S1P4-expressing cell line, agonist reporter assay; activation, % at 4.98 µM; 220,000 tested, 0.35% active; AID 1509; in the data active = activation above about 11%;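 note: 0% = DMSO vehicle and 100% = reference agonist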
S1P3 antag-1 = antagonists of human S1P3 receptor; inhibition, % at 4.98 µM; CHO S1P3 NFAT-BLA reporter, FRET fluorescence, antagonist mode; AID 485; Q99500; 170,000 tested, 0.27% active;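 active = inhibition above the plate cutoff, the mean inhibition of test wells on that plate plus 3 SD, cut at about 28% in these data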;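 note: cells challenged with S1P at its EC80 of 0.8 µM; blue over green emission ratio from cleaved BLA substrate after 4 h stimulation; 0% = S1P-stimulated wells and 100% = unstimulated DMSO-only wells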
Target sequence (Q99500 whole entry, looked up): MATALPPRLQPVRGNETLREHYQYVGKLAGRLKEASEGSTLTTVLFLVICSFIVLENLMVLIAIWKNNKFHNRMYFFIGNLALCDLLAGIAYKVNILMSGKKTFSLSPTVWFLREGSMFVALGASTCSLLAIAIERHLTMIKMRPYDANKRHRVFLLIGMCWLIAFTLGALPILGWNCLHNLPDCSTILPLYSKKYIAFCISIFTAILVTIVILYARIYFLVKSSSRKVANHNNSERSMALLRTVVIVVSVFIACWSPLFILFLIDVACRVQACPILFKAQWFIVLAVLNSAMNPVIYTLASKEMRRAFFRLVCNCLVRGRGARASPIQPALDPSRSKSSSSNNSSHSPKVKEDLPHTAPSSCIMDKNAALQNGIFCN
S1P4 antagonist = human S1P4 receptor antagonism; inhibition, % at 4.98 µM; S1P4-expressing cells, antagonist mode, reporter read-out; AID 1510; 220,000 tested, 0.26% active; O95977; in the data active = inhibition above about 29%;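 note: 0% = wells stimulated with agonist and 100% = vehicle wells without agonist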
Lmaj promast = Leishmania major promastigote growth inhibition. 200,000 tested, 9% active. AID 1063. Leishmania major promastigotes, resazurin fluorescence viability. inhibition, % at 10 µM; in the data active = inhibition above about 50%;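 note: promastigotes grown with compound for 44 hours at 28 °C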
Mdm2 ligase inh = Mdm2 E3 ligase (human) inhibition | Q00987 | cell-based MDM2 ubiquitination luciferase reporter, 2 h; 0 = plate control, 100 = twice control, blank-subtracted | signal enhancement, % at 5 µM | 210,000 tested, 0.11% active;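 active = signal enhancement of 30% or more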;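 note: luminescence tracks abundance of the self-degrading MDM2-luciferase fusion protein; higher signal means inhibition of MDM2 E3 ligase activity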
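Test system: mammalian cells stably expressing self-ubiquitinating, self-degrading MDM2 E3–luciferase fusion; Amount: 2000 cells in each well; Medium: DMEM; Schedule: 4 h settle plus 2 h compound, 37 °C; Technique: SteadyLite luciferase luminescence after 15 min room-temperature reagent incubation; Benchmarks: plate control and blank wells.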
S1P3 antag-2 = confirmation of human S1P3 receptor antagonists; shares compounds with S1P3 antag-1; CHO S1P3 NFAT-BLA reporter, FRET, antagonist mode; inhibition, % at 4.98 µM; 240 tested, 30% active;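 active = inhibition above the hit threshold that was computed for the earlier primary screen, cut at about 30% in these data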;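 note: 0% = S1P-stimulated wells and 100% = unstimulated DMSO-only wells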
Lmaj promast 1uM = inhibitors of Leishmania major promastigote growth, repeat at 1 uM; AID 1258; inhibition, % at 1 µM; L. major promastigote growth, resazurin fluorescence, 48 h; 1,100 tested, 13% active; shares compounds with Lmaj promast;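 active = inhibition above about 50% in both repeat tests, limit read from the data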
S1P4 antag conf = human S1P4 antagonism, confirmation; shares compounds with S1P4 antagonist; S1P4-expressing cell line, antagonist mode, reporter read-out; inhibition, % at 4.98 µM; 520 tested, 71% active; AID 1524; in the data active = inhibition above about 30%
The depositor's hits bear a star; . = not tested or not shown.

SMILES | S1P4 ag | S1P3 antag-1 | S1P4 antagonist | Lmaj promast | Mdm2 ligase inh | others
N#Cc1c(/N=C/c2ccc(O)cc2O)sc2c1C1CCN2CC1 | 1 | -2 | -18 | -5 | 0
CCOc1cc(C2NCc3ccccc3-n3cccc32)ccc1O (stereo not drawn) | 3 | 14 | -2 | 99* | -3 | Lmaj promast 1uM=-18
O=C(N/N=C1/CN2CCC1CC2)c1cc2ccccc2cc1O | 0 | . | -3 | 92* | -1
CCN(CC)P(=O)(c1n(CC)cc[n+]1CC)N(CC)CC | 2 | 0 | -1 | 0 | -5
CCOc1ccc(N2C(=O)NC(=O)/C(=C/c3cnc(SC)nc3)C2=O)cc1 | -1 | 2 | -7 | -3 | 1
CCOc1cccc(C2NCc3ccccc3-n3cccc32)c1O (stereo not drawn) | 1 | -3 | 13 | 19 | -21
CCCCCn1c(=O)c(C(=O)Nc2ccncc2)c(O)c2ccccc21 | . | -8 | . | . | .
COC(=O)[C@@H]1[C@@H](C(=O)OC)C2(c3ccccc3-c3ccccc32)N(c2ccc(Cl)cc2)N1C#N | -2 | . | 24 | 74* | -9 | Lmaj promast 1uM=57*
COc1ccc(C2=NCC(=O)N(CC(=O)NCc3ccco3)c3sc4c(c32)CCCC4)cc1 | 5 | 5 | -10 | 0 | 0
FC(F)(F)c1ccc2c(c1)N(CCCN1CCN(CCCl)CC1)c1ccccc1S2 | 1 | . | -10 | 100* | -1 | Lmaj promast 1uM=-10
NC(=S)N/N=C/c1coc2ccccc2c1=O | -1 | 7 | -9 | -8 | -24
Cc1cccc(N2C(=O)NC(=O)/C(=C\c3ccc4c(c3)CCCN4Cc3ccccc3)C2=O)c1 | 2 | -16 | -25 | 10 | -7
Cc1cc(NC(=O)COC(=O)c2c(C)nn(Cc3ccccc3Cl)c2C)no1 | -3 | . | -10 | 6 | -9
CCC(=O)N1N=C(c2c(O)n(CCc3ccccc3)c(=O)[nH]c2=O)CC1c1ccc(OC)c(OC)c1 (stereo not drawn) | -1 | -12 | 14 | . | -3
Cc1ccc(-c2cc(-c3ccc(C)cc3)[n+](C)o2)cc1 | 1 | -13 | -13 | 100* | -40 | Lmaj promast 1uM=99*
Cc1ccc(CN2C3CCCC2CC(NC(=S)NCc2ccccc2)C3)cc1 (stereo not drawn) | 4 | -4 | -1 | 92* | -2
CCCC1(CCC)C(=O)NC(=Nc2ccc(C)cc2)NC1=O | 1 | 15 | -34 | -1 | -8
O=C(COC(=O)Cc1ccccc1)Nc1ccc(Cl)cn1 | -1 | 36* | -5 | -1 | 5 | S1P3 antag-2=-11
CC1NCCC2(O)CCCCC12 (stereo not drawn) | 1 | -15 | -12 | 3 | 11
CSc1ccc(CN2CCN(C(=O)COc3ccc(C)cc3)CC2)cc1 | 3 | -14 | 2 | 87* | 9
COC1C(OC(=O)c2ccc(C)[nH]2)C(O)C(Oc2ccc3c(O)c(NC(=O)c4ccc(O)c(CC=C(C)C)c4)c(=O)oc3c2Cl)OC1(C)C (stereo not drawn) | 2 | 5 | 4 | . | -7
COC(=O)C1=C(N)Oc2cc(C)oc(=O)c2C12C(=O)Nc1ccccc12 (stereo not drawn) | 1 | -1 | -23 | 16 | -9
Cc1cccc(CNCCc2ccccc2)n1 | 1 | 2 | -20 | 69* | -20
C[C@H]1C[C@@H](C)C(=O)[C@@H]([C@H](O)CC2CC(=O)NC(=O)C2)C1 | 0 | 84* | 26 | 100* | -60 | S1P3 antag-2=82*;Lmaj promast 1uM=100*
CC1=CC(=C2C(=O)NC(=S)NC2=O)C=C(C(F)(F)F)N1CCc1ccccc1 | 2 | 8 | -9 | -4 | -10
SMILES | S1P4 ag | S1P3 antag-1 | S1P4 antagonist | Lmaj promast | Mdm2 ligase inh | others
CCOc1ccc(-c2c(C)n(-c3ccc(OCC)cc3)c3[n+]2CCCCC3)cc1 | 2 | 40* | -8 | . | -64 | S1P3 antag-2=16
CCc1ccc(/C=C(/C#N)C(N)=S)cc1 | 1 | -2 | 1 | 50* | -14 | Lmaj promast 1uM=-19
Cc1ccc(CN2C(=O)NC(=O)C3(Cc4c(nc5ccccn5c4=O)N4CCCCCC43)C2=O)cc1 (stereo not drawn) | 2 | -2 | -8 | 85* | 13
c1ccc2c(CN3CCCCCC3)c[nH]c2c1 | 0 | -2 | 2 | 57* | 11
O=C(c1ccc(-c2ccccc2)c(F)c1)C1CCCN(CCO)C1 (stereo not drawn) | 1 | -13 | -23 | 99* | -11 | Lmaj promast 1uM=63*
Cc1cccc(OCC(=O)N2CCN(Cc3ccncc3)CC2)c1 | -6 | . | 2 | 0 | -9
COc1cc(C)cc(CN2CC=C(c3ccccc3)CC2)c1O | 3 | -6 | -13 | 65* | -6
Nc1ccccc1C(=O)OCC(=O)N1CCc2ccccc21 | -1 | . | 5 | -4 | -10
CN1C2CCC1CC(OC(=O)c1ccc(Cl)cc1)C2 (stereo not drawn) | -1 | 6 | -17 | 97* | -19
CCOC(=O)C1CCN(/C=C2/C(=O)NC(=S)N(c3cccc(OC)c3)C2=O)CC1 | -1 | -17 | 1 | 44 | 7
Cc1ccc(NP(=O)(Oc2ccccc2F)Oc2ccccc2F)cc1 | 1 | . | -4 | 13 | -18
Cn1c(O)c(/C=C/C=Nc2ccccc2)c(=O)n(C)c1=S | 1 | 0 | -10 | -4 | -8
C1=C(c2c[nH]c3ccccc23)CCNC1 | -1 | -49 | -6 | 100* | -20 | Lmaj promast 1uM=47
O=C(NCC(c1cccnc1)N1CCN(c2ccccc2F)CC1)Oc1ccccc1 (stereo not drawn) | 2 | . | -8 | 97* | -10
CN(Cc1ccccc1)Cc1ccccc1OC(=O)N(C)C | 0 | 8 | -10 | -1 | -8
CCN1CC2([N+](=O)[O-])CC=C(Cl)C([N+](=O)[O-])(C1)C2 (stereo not drawn) | 0 | -16 | -3 | -3 | 0
CN(C)C(=S)SSC(=S)N(C)C | -2 | -14 | 23 | 101* | 41* | Lmaj promast 1uM=99*
CC(C)Oc1cccc(C(=O)C2CCCN(Cc3ccon3)C2)c1 (stereo not drawn) | 3 | 7 | -8 | -1 | -5
CN[C@H]1C[C@H]2O[C@@](C)([C@H]1OC)n1c3ccccc3c3c4c(c5c6ccccc6n2c5c31)C(=O)NC4 | -5 | 109* | 105* | 100* | . | S1P3 antag-2=121*;Lmaj promast 1uM=101*;S1P4 antag conf=117*
O=C1NC(=O)C(=Cc2ccc(-c3ccccc3[N+](=O)[O-])o2)C(=O)N1 | -3 | -8 | 0 | . | -14
O=C1CCCN1c1ccc(S(=O)(=O)O)cc1 (tested in a mixture with another compound) | 2 | -6 | -15 | 28 | -1
COc1ccc(CCNC2CCCCC2)cc1 | 1 | -13 | -8 | 20 | -23
CCC1CCCCN1CC(=O)c1ccc(OC(F)F)cc1 (stereo not drawn) | 8 | 1 | -1 | -9 | -17
CCCCNC(=S)N1CCn2cccc2C1c1cccnc1 (stereo not drawn) | 2 | 5 | 0 | 92* | -4
O=C1CN(C(=O)CN2CCCCC2)C(c2ccccc2)c2cc(Br)ccc2N1 (stereo not drawn) | 1 | -3 | -14 | 98* | -11
CCN(CC)C(=O)c1ccc(NC(=O)Nc2ccccc2F)cc1 | 0 | -6 | -19 | -3 | -59
